Data from ChEMBL document CHEMBL1154331, “Allenyl and alkynyl phenyl ethers from the endolichenic fungus Neurospora terricola” (J Nat Prod, 2009).

What was measured:
HeLa = experiment: Cytotoxicity against human HeLa cells after 48 hrs by MTT assay; format: functional, cell-based
How it was run: (§1)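 Run in triplicate; 10^4 cells per well, attached overnight. Cells exposed 4 h at 37 °C, 5% CO2, to compounds serially diluted from 10 mg/mL DMSO stocks (vehicle wells 0.2% DMSO in medium), then medium changed to fresh DMEM and grown a further 48 h. MTT at 0.5 mg/mL added for 3 h at 37 °C in the dark; formazan dissolved in DMSO, absorbance read at 540 nm.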

MCF7 = experiment: Cytotoxicity against human MCF7 cells after 48 hrs by MTT assay; format: functional, cell-based; details: MCF7, 48 h; how it was run: as §1

C#C[C@H](O)COc1ccc(COC)cc1
IC50 (HeLa): 92.6 µM | IC50 (MCF7): 116 µM

C#C[C@H](O)COc1ccc(COC(C)=O)cc1
IC50 (HeLa): > 171 µM | IC50 (MCF7): > 171 µM

O=c1[nH]cc(F)c(=O)[nH]1 [FLUOROURACIL]
IC50 (HeLa): 10 µM

C=C=CCOc1ccc(CO[C@@H]2O[C@H](CO)[C@@H](O)[C@H](O)[C@H]2O)cc1 [TERRICOLLENE A]
IC50 (HeLa): 53.3 µM | IC50 (MCF7): 59.2 µM

C=C=CCOc1ccc(CO[C@@H]2O[C@H](CO)[C@@H](O)[C@H](O)[C@@H]2O)cc1 [TERRICOLLENE B]
IC50 (HeLa): > 118 µM | IC50 (MCF7): > 118 µM

C=C=CCOc1ccc(CO)cc1 [TERRICOLLENE C]
IC50 (HeLa): 85.2 µM | IC50 (MCF7): 114 µM

C#C[C@H](O)COc1ccc(CO)cc1 [TERRICOLYNE]
IC50 (HeLa): > 200 µM | IC50 (MCF7): > 200 µM
